Assay results taken from ChEMBL document CHEMBL1138799, “4-benzyl- and 4-benzoyl-3-dimethylaminopyridin-2(1H)-ones, a new family of potent anti-HIV agents: optimization and in vitro evaluation against clinically important HIV mutant strains” (J Med Chem, 2004).

What was measured:
[1] = test system: Human immunodeficiency virus 1; assay: Inhibitory activity against HIV-1 mutant strain 190S; type: functional, organism-based
Summary of the method: (§1)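 Mutant HIV-1 made by recombining mutant PR-RT sequence into a PR-RT-deleted HXB2 proviral clone. Serial compound concentrations plated, then virus (200 CCID50/well) and MT4 cells (30 000 cells/well; RPMI 1640, 10% FCS) added; 5 days at 37 °C, 5% CO2; viability read by MTT. EC50 = concentration giving 50% infection versus drug-free control; mock-infected cultures run in parallel for toxicity.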

[2] = test system: Human immunodeficiency virus 1; assay: Inhibitory activity against HIV-1 mutant strain 103N; type: functional, organism-based; summary of the method: as §1
[3] = test system: Human immunodeficiency virus 1; assay: Inhibitory activity against HIV-1 mutant strain 188L; type: functional, organism-based; summary of the method: as §1
[4] = test system: Human immunodeficiency virus 1; assay: Inhibitory activity against HIV-1 double mutants strain 101E and 103N; type: functional, organism-based; summary of the method: as §1
[5] = test system: Human immunodeficiency virus 1; assay: Selectivity index of cytotoxic activity (CC50) to inhibitory activity (IC50) relative to LAI cell line; type: functional
Summary of the method: (§2)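 MT4 human T-lymphoblastoid cells were grown in RPMI 1640 with 10% fetal calf serum and antibiotics at 37 °C and 5% CO2. A compound concentration series was combined with HIV-1 LAI at 200 CCID50/well and 30 000 cells/well. Mock-infected cultures with the same concentrations were run in parallel to measure cytotoxicity. After 5 days, cell viability was read by MTT colorimetry. EC50 is the concentration giving 50% infection versus the drug-free control.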

[6] = test system: Human immunodeficiency virus 1; assay: Inhibitory activity against wild type HIV-1 LAI cell line; type: functional, organism-based; details: Human immunodeficiency virus 1, LAI; summary of the method: as §2
[7] = test system: Human immunodeficiency virus 1; assay: Inhibitory activity against HIV-1 mutant strain 190A; type: functional, organism-based; summary of the method: as §1
[8] = test system: Human immunodeficiency virus 1; assay: Inhibitory activity against HIV-1 mutant strain 100I; type: functional, organism-based; summary of the method: as §1
[9] = test system: Human immunodeficiency virus 1; assay: Inhibitory activity against HIV-1 double mutants strain 103N and 181C; type: functional, organism-based; summary of the method: as §1
[10] = test system: Human immunodeficiency virus 1; assay: Inhibitory activity against HIV-1 mutant strain 138K; type: functional, organism-based; summary of the method: as §1
[11] = test system: Human immunodeficiency virus 1; assay: Inhibitory activity against HIV-1 double mutants strain 227L and 106A; type: functional, organism-based; summary of the method: as §1
[12] = test system: Human immunodeficiency virus 1; assay: Inhibitory activity against HIV-1 double mutants strain 100I and 103N; type: functional, organism-based; summary of the method: as §1
[13] = test system: Human immunodeficiency virus 1; assay: Inhibitory activity against HIV-1 mutant strain 227C; type: functional, organism-based; summary of the method: as §1
[14] = test system: Human immunodeficiency virus 1; assay: Inhibitory activity against HIV-1 mutant strain 101E; type: functional, organism-based; summary of the method: as §1
[15] = test system: Human immunodeficiency virus 1; assay: Inhibitory activity against HIV-1 mutant strain 179E; type: functional, organism-based; summary of the method: as §1
[16] = test system: Human immunodeficiency virus 1; assay: Inhibitory activity against HIV-1 mutant strain 106A; type: functional, organism-based; summary of the method: as §1
[17] = test system: Human immunodeficiency virus 1; assay: Inhibitory activity against HIV-1 mutant strain 181C; type: functional, organism-based; summary of the method: as §1

Work on `CCc1c(C)nc(O)c(N(C)C)c1C(=O)c1cccc(/C=C/C#N)c1` yielded an IC50 [1] of 6 nM, an IC50 [2] of 2 nM and an IC50 [3] of 150 nM. It also gave an IC50 [4] of 10 nM, a Selectivity index [5] of 10000 and an IC50 [6] of 1 nM. For the same compound, the IC50 [7] was 6 nM, the IC50 [8] was 6 nM and the IC50 [9] was 40 nM. The IC50 [10] was 5 nM, the IC50 [11] was 1000 nM and the IC50 [12] was 20 nM. It also gave an IC50 [13] of 790 nM, an IC50 [14] of 8 nM and an IC50 [15] of 1 nM. For the same compound, the IC50 [16] was 2 nM and the IC50 [17] was 10 nM.

With `CCc1c(C)nc(O)c(N(C)C)c1Cc1cccc(/C=C/C#N)c1` the IC50 [1] was 40 nM, the IC50 [2] was 2 nM and the IC50 [3] was 150 nM. The IC50 [4] was 20 nM, the Selectivity index [5] was 25100 and the IC50 [6] was 0.4 nM. It also gave an IC50 [7] of 8 nM, an IC50 [8] of 10 nM and an IC50 [9] of 30 nM. The IC50 [10] was 3 nM, the IC50 [11] was 3160 nM and the IC50 [12] was 30 nM. The IC50 [13] was 390 nM, the IC50 [14] was 6 nM and the IC50 [15] was 1 nM. It also gave an IC50 [16] of 2 nM and an IC50 [17] of 10 nM.

Work on `CCOCn1c(Cc2ccccc2)c(C(C)C)c(=O)[nH]c1=O` [EMIVIRINE] yielded an IC50 [1] of 7940 nM, an IC50 [2] of 790 nM and an IC50 [3] of 39800 nM. It also gave an IC50 [4] of 7940 nM, a Selectivity index [5] of 1260 and an IC50 [6] of 8 nM. It also gave an IC50 [7] of 1580 nM, an IC50 [8] of 40 nM and an IC50 [9] of 100000 nM. For the same compound, the IC50 [10] was 70 nM, the IC50 [11] was 100000 nM and the IC50 [12] was 25100 nM. It also gave an IC50 [13] of 79400 nM, an IC50 [14] of 120 nM and an IC50 [15] of 30 nM. The IC50 [16] was 1990 nM and the IC50 [17] was 1990 nM.
